Key:
Interleukin-2 [1] = target: T1, Interleukin-2 (Homo sapiens, UniProt P60568); test: Concentration required to inhibit mouse interleukin-2 alpha receptor was determined by SPA assay
How it was run: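 SPA: compounds as 3-fold serial dilutions in DMSO added to 10 nM tritiated propionic acid-labeled IL-2 in Superblock, then to biotinylated IL-2Rα on streptavidin scintillant beads (0.7 mg/mL). Scintillation from receptor-bound IL-2 counted; IC50 by nonlinear regression of counts vs concentration.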
Target sequence in this assay (P60568 whole entry): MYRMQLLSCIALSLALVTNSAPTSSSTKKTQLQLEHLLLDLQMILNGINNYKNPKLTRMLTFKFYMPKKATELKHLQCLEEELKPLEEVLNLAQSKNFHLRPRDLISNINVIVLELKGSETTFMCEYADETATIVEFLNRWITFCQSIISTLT

Interleukin-2 [2] = target: T1, Interleukin-2; test: Inhibition of mouse interleukin-2 alpha receptor by ELISA; conditions: target entry is the homologue from another species
How it was run: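 ELISA: 15 nM biotinylated IL-2Rα captured on streptavidin-coated wells; 3-fold serial compound dilutions with 5 nM IL-2 (2% DMSO final) in Superblock/0.01% Tween 20 incubated on receptor.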
Target sequence in this assay (P60568 whole entry): as above

Interleukin-2 [3] = target: T1, Interleukin-2; test: Effective concentration required against phosphorylation of Mammary gland factor/STAT5; format: functional, Mus musculus
How it was run: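 Mouse CTLL-2 T cells grown to about 1 × 10^6 cells/mL in RPMI/IL-2, starved of IL-2 overnight, then given 2-fold serial compound dilutions in medium with 0.1 ng/mL human IL-2 for 30 min at 37 °C. Phospho-STAT5 measured by western blot and densitometry, plotted against concentration; average of three experiments.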
Target sequence in this assay (P60568 whole entry): as above

Interleukin-2 [4] = target: T1, Interleukin-2; test: Inhibition of mouse Interleukin-2 receptor alpha; conditions: target entry is the homologue from another species
Target sequence in this assay (P60568 whole entry): as above

[5] = Volume distribution (steady state) of compound was determined in mouse; format: ADME, organism-based; conditions: in vivo, read-out: Vss
How it was run: (§1)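 Male CD-1 mice, 10 mg/kg IV bolus via lateral tail vein, 2.5 mg/mL in PEG 400; three mice per time point. Cardiac blood into sodium-EDTA at 0.5–8 h, plasma by LC-MS/MS against a plasma standard curve; parameters from mean concentration–time profiles.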

[6] = Plasma clearance in mouse; format: ADME, organism-based; conditions: read-out: Clp; how it was run: as §1
Interleukin-2 [7] = target: T1, Interleukin-2; test: Dissociation constant for human Interleukin-2 by SPR assay
Target sequence in this assay (P60568 whole entry, looked up): as the sequence (P60568 whole entry) above

Row | IC50 (Interleukin-2 [1]) | IC50 (Interleukin-2 [2]) | Compound | further results
1 | 10 µM |  | N=C(N)N[C@@H](C(=O)NCC(=O)N1CCC(c2cc(-c3ccc(Cl)cc3Cl)[nH]n2)CC1)C1CCCCC1 | 
2 |  | 720 µM | COC(=O)[C@H](Cc1ccc(C#Cc2ccccc2)cc1)NC(=O)CNC(=O)[C@@H]1CCCN1C(=N)N | 
3 | 130 µM |  | NC(N)=N[C@@H](C(=O)NCC(=O)N1CCC(c2cc(-c3cccc(Cl)c3)n[nH]2)CC1)C1CCCCC1 | 
4 | 2 µM |  | CC(C)C[C@@H](N=C(N)N)C(=O)NCC(=O)N1CCC(c2cc(-c3cccc(Cl)c3Cl)nn2C)CC1 | EC50 (Interleukin-2 [3]): ~25 µM
5 |  |  | COC(=O)[C@H](Cc1ccc(C#Cc2ccccc2)cc1)NC(=O)C[C@H]1CCCN(C(=N)N)C1 | IC50 (Interleukin-2 [4]): 7 µM; EC50 (Interleukin-2 [3]): 100 µM
6 |  | 20 µM | COC(=O)[C@H](Cc1ccc(C#Cc2ccccc2)cc1)NC(=O)CNC(=O)[C@H](N=C(N)N)C1CCCCC1 | 
7 | 500 µM |  | NC(N)=N[C@@H](C(=O)NCC(=O)N1CCC(c2nc(-c3ccc(Cl)cc3Cl)no2)CC1)C1CCCCC1 | 
8 |  |  | CNC(=O)C[C@H]1CCCN(C(=N)N)C1 | IC50 (Interleukin-2 [4]): > 10000 µM
9 | 3.5 µM |  | COc1ccc(-c2cc(C3CCN(C(=O)CNC(=O)[C@@H](CC(C)C)N=C(N)N)CC3)n(C)n2)c(Cl)c1Cl | 
10 |  |  | CC(C)C[C@@H](NC(=N)N)C(=O)NCC(=O)N1CCC(c2cc(-c3ccc(OCc4ccc(C(=O)O)o4)c(Cl)c3Cl)nn2C)CC1 | Vd [5]: 1.1 L/kg; clearance [6]: 13.6 mL/min/kg
11 | 50 µM |  | Cn1nc(C2CCN(C(=O)CNC(=O)[C@H](N=C(N)N)C3CCCCC3)CC2)cc1-c1cccc(Cl)c1Cl | 
12 | 40 µM |  | COC(=O)c1ccc(COc2ccc(-c3cc(C4CCN(C(=O)CNC(=O)[C@@H](CC(C)C)N=C(N)N)CC4)n(C)n3)c(Cl)c2Cl)cc1 | 
13 | 0.6 µM |  | CC(C)C[C@@H](N=C(N)N)C(=O)NCC(=O)N1CCC(c2cc(-c3ccc(OCc4ccc(CC(=O)O)cc4)c(Cl)c3Cl)nn2C)CC1 | 
14 | 40 µM |  | NC(N)=N[C@@H](C(=O)NCC(=O)N1CCC(c2cc(-c3ccccc3Cl)n[nH]2)CC1)C1CCCCC1 | 
15 |  | 9 µM | COC(=O)[C@H](Cc1ccc(C#Cc2ccccc2)cc1)NC(=O)CNC(=O)[C@@H](N=C(N)N)C(C)(C)C | 
16 | 110 µM |  | NC(N)=N[C@@H](C(=O)NCC(=O)N1CCC(c2cc(-c3ccc(Cl)c(Cl)c3)n[nH]2)CC1)C1CCCCC1 | 
17 | 50 µM |  | Cc1ccccc1-c1cc(C2CCN(C(=O)CNC(=O)[C@H](N=C(N)N)C3CCCCC3)CC2)[nH]n1 | 
18 |  | ~2000 µM | COC(=O)[C@H](Cc1ccc(C#Cc2ccccc2)cc1)NC(=O)CNC(=O)[C@@H](C)N=C(N)N | 
19 | 150 µM |  | Cc1cccc(-c2cc(C3CCN(C(=O)CNC(=O)[C@H](N=C(N)N)C4CCCCC4)CC3)[nH]n2)c1 | 
20 | 120 µM |  | NC(N)=N[C@@H](C(=O)NCC(=O)N1CCC(c2cc(-c3ccccc3)n[nH]2)CC1)C1CCCCC1 | 

Row | IC50 (Interleukin-2 [1]) | IC50 (Interleukin-2 [2]) | Compound | further results
21 |  | 900 µM | COC(=O)[C@H](Cc1ccc(C#Cc2ccccc2)cc1)NC(=O)CNC(=O)[C@@H](CCC(N)=O)N=C(N)N | 
22 | 150 µM |  | N=C(N)N[C@@H](C(=O)NCC(=O)N1CCC(c2cccc(-c3ccc(Cl)cc3Cl)c2)CC1)C1CCCCC1 | 
23 |  | 26 µM | CC[C@@H](C)[C@H](N=C(N)N)C(=O)NCC(=O)N[C@@H](Cc1ccc(C#Cc2ccccc2)cc1)C(=O)OC | 
24 | 20 µM |  | Cn1nc(-c2cccc(Cl)c2Cl)cc1C1CCN(C(=O)CNC(=O)[C@H](N=C(N)N)C2CCCCC2)CC1 | 
25 | 400 µM |  | CC1C(c2cccc(Cl)c2Cl)=NN=C1C1CCN(C(=O)CNC(=O)[C@H](N=C(N)N)C2CCCCC2)CC1 (some centres undefined) | 
26 | 8.1 µM |  | CC(C)C[C@@H](N=C(N)N)C(=O)NCC(=O)N1CCC(c2cc(-c3ccc(O)c(Cl)c3Cl)nn2C)CC1 | 
27 | 0.4 µM |  | CC(C)C[C@@H](N=C(N)N)C(=O)NCC(=O)N1CCC(c2cc(-c3ccc(OCc4cccc(C(=O)O)c4)c(Cl)c3Cl)nn2C)CC1 | 
28 |  | > 2000 µM | COC(=O)[C@H](Cc1ccc(C#Cc2ccccc2)cc1)NC(=O)CNC(=O)CNC(=N)N | 
29 |  | 1200 µM | COC(=O)[C@H](Cc1ccc(C#Cc2ccccc2)cc1)NC(=O)CNC(=O)CN(C)C(=N)N | 
30 | 130 µM |  | Cc1cccc(-c2cc(C3CCN(C(=O)CNC(=O)[C@H](N=C(N)N)C4CCCCC4)CC3)[nH]n2)c1C | 
31 |  | 80 µM | COC(=O)[C@H](Cc1ccc(C#Cc2ccccc2)cc1)NC(=O)CNC(=O)[C@@H](N=C(N)N)C(C)C | 
32 |  |  | COCC(=O)N[C@@H](Cc1ccc(C#Cc2ccccc2)cc1)C(=O)O | IC50 (Interleukin-2 [4]): 2200 µM; KdSPA (Interleukin-2 [7]): 1.5 mM
33 | 35 µM |  | CC(C)C[C@@H](N=C(N)N)C(=O)NCC(=O)N1CCC(c2cc(-c3ccc(OCc4ccccc4)c(Cl)c3Cl)nn2C)CC1 | 
34 | 30 µM |  | N=C(N)N[C@@H](C(=O)NCC(=O)N1CCC(c2cc(-c3ccc(O)cc3Cl)[nH]n2)CC1)C1CCCCC1 | 
35 |  | 37 µM | COC(=O)[C@H](Cc1ccc(C#Cc2ccccc2)cc1)NC(=O)CNC(=O)[C@@H](CC1CCCCC1)N=C(N)N | 
36 | 50 µM |  | COc1ccc(-c2cc(C3CCN(C(=O)CNC(=O)[C@H](N=C(N)N)C4CCCCC4)CC3)[nH]n2)c(Cl)c1 | 
37 |  | > 2000 µM | COC(=O)[C@H](Cc1ccc(C#Cc2ccccc2)cc1)NC(=O)CNC(=O)[C@H](N=C(N)N)C(C)C | 
38 |  | 280 µM | COC(=O)[C@H](Cc1ccc(C#Cc2ccccc2)cc1)NC(=O)CNC(=O)[C@H](C)N=C(N)N | 
39 |  | 1000 µM | COC(=O)[C@H](Cc1ccc(C#Cc2ccccc2)cc1)NC(=O)CNC(=O)[C@H]1CCCN1C(=N)N | 
40 | 0.2 µM |  | CC(C)C[C@@H](N=C(N)N)C(=O)NCC(=O)N1CCC(c2cc(-c3ccc(OCc4ccc(C(=O)O)cc4)c(Cl)c3Cl)nn2C)CC1 | 
